Article PMC7047882 (Archives of biochemistry and biophysics, 2019)
Read-outs that look alike come from different tables or passages of the source.

Legend:
bovine brain tubulin [1] = target: T1, bovine brain tubulin (Bos taurus, UniProt P81947+Q6B856); assay: biochemical; format: binding; details: for inhibition at 30 µM: pH 6.9, read-out: Effect on DZA binding (% inhibition ± SE)
bovine brain tubulin [2] = target: T1, bovine brain tubulin; assay: Turbidity development; format: biochemical
Summary of the method: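 Electrophoretically homogeneous bovine brain tubulin, without the gel-filtration step used for the binding studies. Reactions were run in glass vessels in 0.1 M Mes, brought to pH 6.5 or 6.9 with NaOH, with MgCl2 (for example 2 mM, 22 °C). Test compounds were added from dimethyl sulfoxide stocks, with the same dimethyl sulfoxide concentration in controls. The read-out was turbidity development.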

cultured cancer cells = details: cited from earlier work
bovine brain tubulin [3] = target: T1, bovine brain tubulin; assay: Recovery of compound-induced aberrant tubulin polymer by centrifugation; format: biochemical; details: for tubulin recovery by centrifugation (in words): pH 6.9, 2 mM MgCl2, 22 °C
Summary of the method: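 Electrophoretically homogeneous bovine brain tubulin, without gel filtration, was used. Reaction mixtures contained 0.1 M Mes (pH 6.9 or 6.5, adjusted with NaOH) with 2 mM MgCl₂ at 22 °C. The test compound was added from dimethyl sulfoxide stocks, and controls received equal dimethyl sulfoxide. Reactions were run in glass vessels, and aberrant polymer was harvested by centrifugation and read as tubulin in pellets.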

tubulin [4] = details: cited from earlier work
tubulin [5] = details: cited from earlier work; remark: listed apart in the source
tubulin [6] = details: cited from earlier work; remark: listed apart in the source

T1 sequence (Q6B856 whole entry): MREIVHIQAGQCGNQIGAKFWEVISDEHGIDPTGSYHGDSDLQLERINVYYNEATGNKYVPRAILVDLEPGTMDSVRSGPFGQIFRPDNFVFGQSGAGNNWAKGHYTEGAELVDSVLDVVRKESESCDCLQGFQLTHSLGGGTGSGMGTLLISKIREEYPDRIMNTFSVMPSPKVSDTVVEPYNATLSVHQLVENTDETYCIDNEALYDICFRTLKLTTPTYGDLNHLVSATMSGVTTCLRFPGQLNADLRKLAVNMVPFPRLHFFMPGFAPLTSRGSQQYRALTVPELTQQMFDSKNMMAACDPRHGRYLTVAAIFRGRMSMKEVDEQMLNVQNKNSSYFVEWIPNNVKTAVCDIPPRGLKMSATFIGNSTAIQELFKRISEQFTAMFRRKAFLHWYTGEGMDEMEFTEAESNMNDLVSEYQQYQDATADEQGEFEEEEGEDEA
T1 sequence (P81947 whole entry): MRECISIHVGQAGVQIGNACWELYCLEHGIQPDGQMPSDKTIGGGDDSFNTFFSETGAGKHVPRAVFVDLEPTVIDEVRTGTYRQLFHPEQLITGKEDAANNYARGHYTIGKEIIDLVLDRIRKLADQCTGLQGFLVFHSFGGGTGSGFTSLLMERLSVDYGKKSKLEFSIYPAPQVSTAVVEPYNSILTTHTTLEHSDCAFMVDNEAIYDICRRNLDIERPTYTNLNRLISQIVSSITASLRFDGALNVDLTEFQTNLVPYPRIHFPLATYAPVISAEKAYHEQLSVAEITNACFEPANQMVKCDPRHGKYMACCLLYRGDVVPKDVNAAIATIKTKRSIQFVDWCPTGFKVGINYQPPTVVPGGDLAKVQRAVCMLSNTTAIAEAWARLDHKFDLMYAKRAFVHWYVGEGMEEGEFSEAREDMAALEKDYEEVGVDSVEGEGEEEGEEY

## COc1ccc(/C=C\c2cc(OC)c(OC)c(OC)c2)cc1O [Combretastatin A-4, combretastatin A-4]
Bovine brain tubulin [1]
  inhibition at 30 µM: 17 ± 3%

## COc1ccc(C[C@H]2NC(=O)/C=C/C[C@@H]([C@H](C)[C@H]3O[C@@H]3c3ccccc3)OC(=O)[C@H](CC(C)C)OC(=O)[C@H](C)CNC2=O)cc1Cl [Cryptophycin 1, cryptophycin 1]
Bovine brain tubulin [2]; most conditions examined
  turbidity development (in words): little turbidity development
Bovine brain tubulin [1]; preincubated tubulin, near maximal with 3 μM compound
  maximal inhibition of [^3H]DZA binding: 50-60%
Cultured cancer cells
  IC50 values for cultured cancer cells (in words): picomolar

## CC[C@H](C)[C@@H]([C@@H](CC(=O)N1CCC[C@H]1[C@H](OC)[C@@H](C)C(=O)N[C@@H](Cc1ccccc1)c1nccs1)OC)N(C)C(=O)[C@@H](NC(=O)[C@H](C(C)C)N(C)C)C(C)C [D10, dolastatin 10]
Bovine brain tubulin [2]; all conditions examined
  turbidity development (in words): Extensive turbidity development
Bovine brain tubulin [1]; without a tubulin preincubation
  inhibition of [^3H]DZA binding to tubulin (in words): inhibition was negligible
Bovine brain tubulin [3]; 10 and 20 μM compound
  tubulin recovery by centrifugation (in words): even larger amounts

## CC(C)[C@H](O)C(=O)N[C@H]1Cc2ccc3c(c2)[C@]24C5=C(N=C(O5)[C@H](C(C)C)NC1=O)c1nc(Cl)c(o1)-c1c(Cl)[nH]c5cccc(c15)-c1cccc2c1N[C@@H]4O3 [DZA, diazonamide A]
Bovine brain tubulin [2]; 0.1 M Mes (pH 6.5), 2 mM MgCl2, 22 °C
  turbidity development (in words): differed little from that with D10
Bovine brain tubulin [1]
  inhibition of [^3H]DZA binding to tubulin (in words): no inhibition of binding
Tubulin [4]
  inhibition of binding of [^3H]D10 to tubulin (in words): no inhibition
Bovine brain tubulin [3]; 10 and 20 μM compound
  tubulin recovery by centrifugation (in words): large amounts
Bovine brain tubulin [3]; pH 6.5, 2 mM MgCl2, 22 °C
  tubulin recovered in pellets (in words): almost all the tubulin
Tubulin [5]
  inhibition of binding of [^3H]vinblastine to tubulin (in words): no inhibition
Tubulin [6]
  inhibition of tubulin assembly (in words): potent inhibitor

## CN[C@H](C(=O)N[C@H](C(=O)N(C)[C@H](/C=C(\C)C(=O)O)C(C)C)C(C)(C)C)C(C)(C)c1cn(C)c2ccccc12 [Hemiasterlin, hemiasterlin]
Bovine brain tubulin [1]
  inhibition at 30 µM: 43 ± 3%
Bovine brain tubulin [3]; 20 μM compound
  tubulin recovery by centrifugation (in words): a moderate amount

## COc1cc2cc(c1Cl)N(C)C(=O)C[C@H](OC(=O)[C@H](C)N(C)C(C)=O)[C@]1(C)O[C@H]1[C@H](C)[C@@H]1C[C@@](O)(NC(=O)O1)[C@H](OC)/C=C/C=C(\C)C2 [Maytansine, maytansine]
Bovine brain tubulin [1]
  inhibition at 30 µM: 9.2 ± 6%

## CC[C@]1(O)C[C@@H]2CN(CCc3c([nH]c4ccccc34)[C@@](C(=O)OC)(c3cc4c(cc3OC)N(C)[C@H]3[C@@](O)(C(=O)OC)[C@H](OC(C)=O)[C@]5(CC)C=CCN6CC[C@]43[C@@H]65)C2)C1 [Vinblastine, vinblastine]
Bovine brain tubulin [1]
  inhibition of [^3H]DZA binding to tubulin (in words): absolutely no inhibitory effect
Bovine brain tubulin [1]; pH 6.9
  Effect on DZA binding (% enhancement ± SE; indicated by E before the value): E 11 ± 5%
Bovine brain tubulin [3]; 20 μM compound
  tubulin recovery by centrifugation (in words): even larger amounts
